The values that follow come from publication PMC7156834 (Cancer Science, 2020).

One assay deals with MCF‐10A cells. Description: Cell proliferation assay. The class given is cell-based, human. The settings on record: MTT, 1, 10 or 100 µmol L^−1, 48 h. The essentials: (§1)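 Cells treated 48 h with test compound at 1, 10 or 100 µmol L⁻¹, or with 1% DMSO solvent alone. Culture media: MIA PaCa-2 in low-glucose DMEM with 10% FBS; MCF-10A in DMEM/F-12 with 5% horse serum, EGF, insulin and hydrocortisone. MTT added for 4 h, then cells lysed in DMSO. OD read at 570 nm (650 nm correction). Viability expressed relative to DMSO-treated cells (100%). Mean ± SD, n = 5–6; Kruskal-Wallis test with Dunn's post hoc test.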

In assay [1] the test system is human serum albumin (HSA). The assay is described as follows: QCM response to human serum albumin-immobilized sensor chip. The class given is binding. The settings on record: QCM sensorgram, result in words. An outline of the steps: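 Quartz crystal microbalance run with an HSA-immobilized sensor chip. Test compound added to the cuvette in successive portions, giving overall cuvette concentrations that start at 1 and 10 nmol L⁻¹. Frequency change recorded over time as the binding response.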

The test system of assay [2] is survivin in MIA PaCa‐2 cells. Description: Western blot of survivin protein expression, MIA PaCa-2. The class given is cell-based, human. The settings on record: 40 µmol L^−1, 48 h, P = .366, without statistical significance, n = 3.
Assay [3] has as its system MIA PaCa‐2 cells. Description: Flow cytometry, annexin V-FITC/PI apoptosis. Conditions: n = 3. It is filed as cell-based, human.
The target of assay [4] is recombinant human survivin (Homo sapiens, UniProt O15392). The assay is described as follows: Saturation binding assay of peptides to recombinant survivin protein. The settings on record: QCM sensorgram, result in words. An outline of the steps:
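Quartz crystal microbalance. Recombinant human survivin (40 μg/mL) amide-coupled to the gold electrode of the sensor chip, with the chip soaked in buffer. 8 μL aliquots of test peptide solutions (10–256 μmol L⁻¹ as injected) added sequentially to the cuvette. Frequency change monitored over time. Kd derived by kinetic analysis using a one-binding-site model.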

Assay [5] concerns survivin in MDA‐MB‐231 cells. The assay is described as follows: Western blot of survivin protein expression, MDA-MB-231. It is filed as cell-based, human. The settings on record: 10 or 40 μmol L^−1, 48 h, vs vehicle control, n = 3.
In assay [6] the test system is cleaved caspase‐3 in MIA PaCa‐2 cells. Description: Western blot of cleaved caspase-3, MIA PaCa-2. The settings on record: even at 10 µmol L^−1, 48 h, vs untreated cells, n = 3. It is filed as cell-based, human.
The subject of assay [7] is MIA PaCa‐2 cells. Description: Cell proliferation assay. The class given is cell-based, human. Conditions: MTT, different concentrations, 48 h. The essentials: as §1
For a further assay, the system named is MDA‐MB‐231 cells. The assay is described as follows: Cell proliferation assay. The class given is cell-based, human. Conditions: MTT, different concentrations, 48 h.
The target of assay [8] is T1, recombinant human survivin (human, UniProt O15392). The assay is described as follows: quartz crystal microbalance.
The target of assay [9] is T1, recombinant human survivin. The assay is described as follows: quartz crystal microbalance. The source holds these as a separate data set.

Where two headings read alike, the source gives them in different places. No end group written: not given here. Some results are limits rather than exact numbers.

T1 sequence (O15392 whole entry): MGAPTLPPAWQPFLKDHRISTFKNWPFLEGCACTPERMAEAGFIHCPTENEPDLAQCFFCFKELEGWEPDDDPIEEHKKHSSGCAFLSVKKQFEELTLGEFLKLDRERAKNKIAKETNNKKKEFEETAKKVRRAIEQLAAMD
recombinant human survivin (Homo sapiens, UniProt O15392), sequence (O15392 whole entry): as above

For `CSCC[C@H](NC(=O)[C@H](CC(C)C)NC(=O)[C@H](CCCCN)NC(=O)[C@H](CCC(N)=O)NC(=O)[C@H](CC(=O)O)NC(=O)CCCCCNC(=O)[C@@H](CCCNC(=N)N)NC(=O)[C@@H](CCCNC(=N)N)NC(=O)[C@@H](CCCNC(=N)N)NC(=O)[C@@H](CCCNC(=N)N)NC(=O)[C@@H](CCCNC(=N)N)NC(=O)[C@@H](CCCNC(=N)N)NC(=O)[C@@H](CCCNC(=N)N)NC(=O)[C@@H](CCCNC(=N)N)NC(=O)[C@@H](CCCNC(=N)N)NC(C)=O)C(=O)N[C@@H](CCC(=O)O)C(=O)N[C@@H](Cc1ccccc1)C(N)=O` [r9‐INC16‐22], the “antiproliferative effect on MCF‐10A cells (in words)” value with MCF‐10A cells is reported as “No marked antiproliferative effect”. The “QCM response to HSA-immobilized sensor chip” value in assay [1] was “no significant response”. In assay [2], the “protein expression level of survivin in MIA PaCa‐2 cells” value is recorded as “apparently reduced the protein level”. For the same molecule, in the assay with MIA PaCa‐2 cells [3] (MIA PaCa‐2, 10 μmol L^−1, 24 h), the early apoptosis rate is reported as 52.4%; the “late apoptosis and necrosis rate” value turned out to be 29.4%. Besides, in the assay on MIA PaCa‐2 cells [3] (MIA PaCa‐2, 50 μmol L^−1, 24 h), the early apoptosis rate is reported as 49.6%; the “late apoptosis and necrosis rate” value is recorded as 44.2%. In addition, in assay [4], the “QCM response to survivin-immobilized sensor chip” value is “strongly responded to survivin in a dose‐dependent manner”. The “protein expression level of survivin in MDA‐MB‐231 cells” value in [5] is “Neither the treatment with r9‐INC16‐22 at a concentration of 10 μmol L^−1 nor at 40 μmol L^−1 showed any significant decrease”. Moreover, the “expression of cleaved caspase‐3 in MIA PaCa‐2 cells” value in assay [6] is given as “significantly increased”.

“Ac-rrrrrrrrr-ahx-QLDMFKE-NH2 [r9‐scINC16‐22]”: the “antiproliferative effect on MIA PaCa‐2 cells (in words)” value in the assay with MIA PaCa‐2 cells [7] is given as “no significant antiproliferative effect”. The “QCM response to survivin-immobilized sensor chip” value in assay [4] is reported as “negligible response”. In addition, the “antiproliferative effect on MDA‐MB‐231 cells (in words)” value in the assay with MDA‐MB‐231 cells was “no significant antiproliferative effect”.

On to QLDMFKE-NH2 [scINC_(16-22)], for which, in assay [8], the Kd is above 300 nM.

Take EEAERMFTR-NH2 [INC_(39-47)]: the Kd in assay [9] is 135 nM.

Turning to LVWLEEIQ-NH2 [INC_(31-38)], the Kd in assay [9] is 108 nM.

CDQKLMEF-NH2 [INC_(15-22)]: in assay [8], the Kd worked out at 248 nM.

GPIHLLEL-NH2 [INC_(7-14)]: the Kd in assay [9] came to 214 nM.

With DQKLMEF-NH2 [INC_(16-22)], the Kd in assay [9] is 91.4 nM.

As to DNKDLVWL-NH2 [INC_(27-34)], the Kd in [9] is 255 nM.

Take LCNMDNKD-NH2 [INC_(23-30)]: the Kd in [9] was determined as 117 nM.

As to DQKLMEFLCNMDNKDLVWL-NH2 [INC_(16-34)], the Kd in assay [8] worked out at 160 nM.

B1: FITC-INC_(16-22) (peptide)
peptide: DQKLMEF
HELM: PEPTIDE1{[O=C1OC2(c3ccc(O)cc3Oc3cc(O)ccc32)c2ccc(NC(=S)[*:2])cc21].[O=C(CCCCCN[*:1])[*:2]].D.Q.K.L.M.E.F.[am]}$$$$V2.0
SMILES: CSCC[C@H](NC(=O)[C@H](CC(C)C)NC(=O)[C@H](CCCCN)NC(=O)[C@H](CCC(N)=O)NC(=O)[C@H](CC(=O)O)NC(=O)CCCCCNC(=S)Nc1ccc2c(c1)C(=O)OC21c2ccc(O)cc2Oc2cc(O)ccc21)C(=O)N[C@@H](CCC(=O)O)C(=O)N[C@@H](Cc1ccccc1)C(N)=O
Consider B1, for which the Kd in [8] came to 66 nM.
